Data set [1] addresses T1, Cytochrome P450 2B6 (Homo sapiens, UniProt P20813).
T1 sequence (P20813 whole entry): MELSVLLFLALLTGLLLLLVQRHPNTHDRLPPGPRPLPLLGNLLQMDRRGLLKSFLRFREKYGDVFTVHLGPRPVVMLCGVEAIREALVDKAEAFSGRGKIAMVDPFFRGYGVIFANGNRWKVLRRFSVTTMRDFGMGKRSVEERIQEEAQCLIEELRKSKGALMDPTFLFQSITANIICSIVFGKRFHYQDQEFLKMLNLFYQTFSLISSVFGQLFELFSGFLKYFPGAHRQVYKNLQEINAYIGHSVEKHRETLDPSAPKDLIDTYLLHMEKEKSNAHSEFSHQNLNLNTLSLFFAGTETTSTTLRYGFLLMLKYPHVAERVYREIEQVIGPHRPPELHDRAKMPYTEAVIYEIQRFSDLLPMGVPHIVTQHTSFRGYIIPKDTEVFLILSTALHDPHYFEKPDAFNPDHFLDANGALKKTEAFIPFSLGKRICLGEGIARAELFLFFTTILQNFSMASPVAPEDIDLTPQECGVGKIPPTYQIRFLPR
The experiment in a line: Activity at recombinant CYP2B6 (unknown origin) expressed in baculovirus-infected insect cells assessed as enzyme-mediated drug depletion at 1 to 10 uM by LC-MS/MS analysis in presence of NADPH. Format: ADME. An outline of the steps:
(§1)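 BILR 402 (1 or 10 μM) with baculovirus/insect-cell recombinant CYPs, levels scaled to average liver content (1A2 2, 2A6 1, 2B6 0.1, 2C9 1.5, 2C19 1.5, 2D6 0.3, 3A4 5 pmol/mL). Buffer 0.1 M potassium phosphate, 5 mM MgCl2, pH 7.4; 2.5 mM NADPH; 37 °C. Non-transfected insect microsomes served as controls. Aliquots taken 0.5–30 min and acetonitrile-quenched; depletion measured by LC-MS/MS with isotope-labelled internal standard.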

For data set [2], the target named is Cytochrome P450 3A4 (Homo sapiens, UniProt P08684). The experiment in a line: Activity at recombinant CYP3A4 (unknown origin) expressed in baculovirus-infected insect cells assessed as enzyme-mediated drug depletion by measuring compound level at 1 uM after 4 mins by LC-MS/MS analysis in presence of NADPH. Format: ADME. An outline of the steps: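 rCYP3A4 (5 pmol/mL) incubated with BILR 402 at 1 or 10 μM in 0.1 M potassium phosphate/5 mM MgCl2, pH 7.4, with NADPH at 37 °C. Remaining BILR 402 and BILR 355 formed were read at 4 min by LC-MS/MS against a labelled internal standard.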
Chain of Cytochrome P450 3A4 (P08684 whole entry): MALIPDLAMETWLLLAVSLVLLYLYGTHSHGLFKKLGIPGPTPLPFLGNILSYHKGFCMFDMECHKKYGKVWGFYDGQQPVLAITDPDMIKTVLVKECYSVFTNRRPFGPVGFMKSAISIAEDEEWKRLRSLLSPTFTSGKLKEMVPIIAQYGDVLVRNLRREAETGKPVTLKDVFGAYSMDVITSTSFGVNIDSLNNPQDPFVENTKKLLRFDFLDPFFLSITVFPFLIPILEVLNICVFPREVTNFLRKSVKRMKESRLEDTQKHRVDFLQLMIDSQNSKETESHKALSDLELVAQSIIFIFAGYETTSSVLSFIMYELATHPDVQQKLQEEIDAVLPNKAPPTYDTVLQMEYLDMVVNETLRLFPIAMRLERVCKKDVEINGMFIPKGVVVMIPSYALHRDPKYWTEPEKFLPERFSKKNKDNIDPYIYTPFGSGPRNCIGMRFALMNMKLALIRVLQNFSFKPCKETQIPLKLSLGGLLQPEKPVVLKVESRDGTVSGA

The test system of data set [3] is Liver cytosol. Description: Drug metabolism in human liver cytosol assessed as BILR516-18O and BILR516-16O metabolite formation at 5 uM after 60 mins by 18O incorporation based LC-MS/MS analysis. Format: ADME, tissue-based. The settings on record: 1 h. An outline of the steps: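 BILR 402 (5 μM final) was incubated with human liver cytosol in 0.05 M potassium phosphate buffer made with 100% H2^16O or H2^16O/H2^18O 82:18 (v/v), at 37 °C without NADPH. […] The M+2 isotope contribution was subtracted before calculating peak-area ratios; n=2.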

Data set [4] in a line: Drug metabolism in human liver S9 fraction assessed as BILR355 formation at 10 uM by LC-MS/MS analysis in absence of NADPH. Format: ADME. The settings on record: s9, 10 µM. Put shortly: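 BILR 402 (10 μM final) was incubated with human liver S9 or cytosol (1 mg/mL protein) in 0.05 M potassium phosphate pH 7.4 at 37 °C. Runs were done with or without 2.5 mM NADPH. Samples at 10, 20, 30 and 60 min were quenched in nevirapine/acetonitrile, filtered and analysed by LC-MS/MS; duplicate.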

The target of data set [5] is T2, Cytochrome P450 2A6 (Homo sapiens, UniProt P11509).
T2 sequence (P11509 whole entry): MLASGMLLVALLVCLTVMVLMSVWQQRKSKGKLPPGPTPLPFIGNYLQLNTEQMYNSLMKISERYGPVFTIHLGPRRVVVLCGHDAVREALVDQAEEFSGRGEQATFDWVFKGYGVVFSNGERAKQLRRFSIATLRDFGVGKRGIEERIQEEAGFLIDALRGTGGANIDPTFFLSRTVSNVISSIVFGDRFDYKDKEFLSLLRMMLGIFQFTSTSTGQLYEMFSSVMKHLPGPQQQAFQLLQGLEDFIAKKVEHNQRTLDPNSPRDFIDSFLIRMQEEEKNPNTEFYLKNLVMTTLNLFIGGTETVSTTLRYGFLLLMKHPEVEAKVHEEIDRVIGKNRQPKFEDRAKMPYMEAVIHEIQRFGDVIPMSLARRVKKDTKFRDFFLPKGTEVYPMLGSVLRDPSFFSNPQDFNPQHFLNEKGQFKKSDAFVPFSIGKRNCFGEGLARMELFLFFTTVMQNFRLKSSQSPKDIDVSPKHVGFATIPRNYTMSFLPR
Description: Activity at recombinant CYP2A6 (unknown origin) expressed in baculovirus-infected insect cells assessed as enzyme-mediated drug depletion at 1 to 10 uM by LC-MS/MS analysis in presence of NADPH. Type of data set: ADME. Put shortly: as §1

Data set [6] concerns the target T3, Cytochrome P450 1A2 (Homo sapiens, UniProt P05177).
T3 sequence (P05177 whole entry): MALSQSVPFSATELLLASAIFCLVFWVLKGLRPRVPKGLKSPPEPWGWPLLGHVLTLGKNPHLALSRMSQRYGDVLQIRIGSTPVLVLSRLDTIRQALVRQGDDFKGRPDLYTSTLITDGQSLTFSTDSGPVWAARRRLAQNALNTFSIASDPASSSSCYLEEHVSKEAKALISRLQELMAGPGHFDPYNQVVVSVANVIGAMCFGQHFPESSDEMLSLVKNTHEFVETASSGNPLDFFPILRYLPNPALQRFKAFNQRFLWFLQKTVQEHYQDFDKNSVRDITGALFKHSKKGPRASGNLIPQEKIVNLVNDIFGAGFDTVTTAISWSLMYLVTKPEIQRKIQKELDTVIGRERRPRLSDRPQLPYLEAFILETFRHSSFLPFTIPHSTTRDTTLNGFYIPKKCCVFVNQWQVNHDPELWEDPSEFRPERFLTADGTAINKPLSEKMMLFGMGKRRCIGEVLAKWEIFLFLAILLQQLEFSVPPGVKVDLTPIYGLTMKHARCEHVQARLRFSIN
The experiment in a line: Activity at recombinant CYP1A2 (unknown origin) expressed in baculovirus-infected insect cells assessed as enzyme-mediated drug depletion at 1 to 10 uM by LC-MS/MS analysis in presence of NADPH. Format: ADME. Put shortly:
as §1

As for `CCN1c2ncc(CCOc3ccnc4ccccc34)cc2C(=O)N(C)c2cccnc21`, the Drug metabolism result in data set [1] is “metabolite_not_detected”; in data set [2] it was 0.25 µM; in data set [3], “metabolite_detected”; in data set [4] it was “metabolite_not_detected”; in data set [5], “metabolite_not_detected”; in data set [6], “metabolite_not_detected”.
